ERAP1 HTS inh: blocks human ERAP1 aminopeptidase activity. recombinant ERAP1, Leu-AMC fluorescence, 60 min. inhibition, % at 10.7 µM. hit rate 0.15% among 340,000;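 active means mean replicate inhibition of at least 30%, or all replicates individually reaching that 30% level; inactive means mean below 30% and not every replicate reaching it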;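 further: 0% = neutral control wells and 100% = L-leucinethiol positive control wells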
PGC1a acetyl inh: lowers PGC1a acetylation signal in U2OS cells; AID 651687; AlphaScreen anti-acetyl-lysine; with virally co-expressed GCN5 acetyltransferase; hit rate 0.17% among 350,000; inhibition, % at 15.6 µM;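 active means every replicate shows inhibition of at least 40%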;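 further: 0% = neutral control wells and 100% = positive control wells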
Rtt109 HAT inh: inhibitors of Candida albicans Rtt109/Vps75 histone acetyltransferase. Q5AAJ8. purified Rtt109/Vps75, ThioGlo CoA-SH fluorescence, 4 h. inhibition, % at 34.9 µM. hit rate 0.16% among 330,000. AID 540336;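 active means inhibition of at least 50% in every replicate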
Target sequence (Q5AAJ8 whole entry, looked up): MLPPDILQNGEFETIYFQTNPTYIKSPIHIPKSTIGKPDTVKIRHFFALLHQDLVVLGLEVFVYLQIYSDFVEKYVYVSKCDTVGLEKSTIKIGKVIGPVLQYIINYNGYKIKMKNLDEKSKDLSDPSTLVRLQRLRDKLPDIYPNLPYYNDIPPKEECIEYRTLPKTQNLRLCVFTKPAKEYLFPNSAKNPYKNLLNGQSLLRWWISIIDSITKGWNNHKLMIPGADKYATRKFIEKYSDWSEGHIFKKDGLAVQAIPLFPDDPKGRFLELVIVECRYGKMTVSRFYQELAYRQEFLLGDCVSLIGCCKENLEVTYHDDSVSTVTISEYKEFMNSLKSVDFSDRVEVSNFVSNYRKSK
Statin myotox sup: suppression of simvastatin myotoxicity. C2C12 myotubes + simvastatin, ATP luminescence, 48 h; scaled: DMSO 0, geranylgeraniol control 100. hit rate 0.78% among 330,000. rescue of ATP level, % at 7.49 µM;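 active means mean ATP rescue above about 67%, or every replicate alone reaching that limit, limit read from the data, passing the limit was not always enough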;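 further: myotubes were challenged with 10 µM simvastatin during compound exposure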
S100A4 inh HTS: S100A4-myosin IIA interaction inhibition. S100A4/TAMRA-MyoIIA peptide fluorescence polarization. inhibition, % at 10.7 µM. AID 652163. hit rate 0.14% among 360,000;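 active means mean inhibition of at least 70% across replicates, with every replicate also reaching that level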
Target sequence (P26447 whole entry, looked up): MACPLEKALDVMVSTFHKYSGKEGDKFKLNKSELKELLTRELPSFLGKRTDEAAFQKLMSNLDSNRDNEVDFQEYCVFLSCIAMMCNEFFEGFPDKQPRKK
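Compound dosing: one dose per compound; test system: human S100A4 monomer with TAMRA-labelled myosin IIA peptide; probe or stimulus: TAMRA-labelled myosin IIA heavy-chain peptide probe, 5 nM; medium: HEPES buffer with Ca2+, pH 7.2; schedule: 5 min incubation before reading; benchmarks: neutral control DMSO, positive control TFP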
The depositor's hits bear a star; i = inactive; . = no result shown. Hits are enriched below; roughly 0.98% of the tested compounds scored in any of these assays.

SMILES | ERAP1 HTS inh | PGC1a acetyl inh | Rtt109 HAT inh | Statin myotox sup | S100A4 inh HTS
O=C(O)c1cccc2c1NC(C(=O)O)C1CC(Sc3ccccc3[N+](=O)[O-])C(Cl)C21 (stereo not drawn) | . | 12 | 60* | 14 | .
CC(C)[N+](C)(CCC(C(N)=O)(c1ccccc1)c1ccccc1)C(C)C | 96* | -7 | -2 | -1 | -2
COc1ccc(-c2ccc([C@@H]3[C@H]4CN(C(=O)Cc5ccccc5)CCCCN4[C@H]3CO)cc2)cc1 | 1 | 5 | . | . | 11
O=c1ccc2cc(O[C@@H]3O[C@H](CO)[C@@H](O)[C@H](O)[C@H]3O)c(O)cc2o1 | 154* | 4 | i | -4 | 3
C[N+](C)(C)CC1CCCc2ccccc2C1=O (stereo not drawn) | 20 | . | 4 | . | -3
C[C@H]1CCCC(=O)CCC/C=C/c2cc(O)cc(O)c2C(=O)O1 | -2 | . | 3 | 7 | 0
C[C@H]1OC[C@@H](C[N+](C)(C)C)O1 | 104* | -11 | 10 | 0 | -8
C[C@H]1CCC/C=C/[C@@H]2C[C@H](O)C[C@H]2[C@H](O)/C=C/C(=O)O1 | 0 | 69* | -1 | -76 | 3
CC1=NCCc2c1[nH]c1cc(O)ccc21 | 53* | -12 | i | 0 | -14
CCCN1[C@@H]2Cn3c(ccc(-c4cccc(OC)c4)c3=O)[C@H]1[C@@H](C(=O)OC)[C@@H]2CO | -1 | 9 | . | . | 18
Cn1ccnc1P(=S)(c1nccn1C)N1CCOCC1 | . | -20 | 0 | -8 | .
CC(=O)OC(C)(C)/C=C/C(=O)C(C)(O)C1[C@H](O)C[C@@]2(C)C3CC=C4C(CC[C@@H](O)C4(C)C)[C@]3(CO)C(=O)C[C@]12C (stereo partly drawn) | 0 | . | -5 | -19 | 1
CCC(=O)C(CCN1CCOCC1)(c1ccccc1)c1ccccc1 | . | . | -4 | . | 2
CC(=O)N1[C@@H]2c3ccc(-c4cccc(C(=O)N(C)C)c4)c(=O)n3C[C@H]1[C@H](CO)[C@H]2C(=O)O | -2 | 1 | . | . | 3
CC[n+]1c(-c2ccccc2)c2cc(N)ccc2c2ccc(N)cc21 | 12 | . | 3 | . | 130*
C[C@@H]1O[C@@H](O[C@@H]2C=C3CCC4C(CC[C@]5(C)[C@@H](c6ccc(=O)oc6)CC[C@]45O)[C@@]3(C)CC2)[C@H](O)[C@H](O)[C@H]1O (stereo partly drawn) | -5 | 60* | 0 | 5 | 4
COc1ccc(CC2NCC(O)C2OC(C)=O)cc1 (stereo not drawn) | 0 | 92* | 18 | 114* | 18
CC(C)(C#CC(=O)O)OOC(c1ccccc1)(c1ccccc1)c1ccccc1 | 41* | -5 | -6 | 8 | -11
CCCN1[C@@H]2Cn3c(ccc(-c4ccccc4)c3=O)[C@H]1[C@@H](C(=O)OC)[C@@H]2CO | 0 | . | . | 2 | -10
CCOP(=O)(C#CC(C)(C)C)C(C)(O)c1ccccc1 (stereo not drawn) | . | 3 | -6 | -7 | .
O=C(Cc1cccnc1)N1CCCCN2[C@H](CO)[C@@H](c3ccc(C#CC4CCCC4)cc3)[C@H]2C1 | -1 | 12 | . | -33 | 5
CC1OC(OC2CC(O)C3(CO)C4C(O)CC5(C)C(C6=CC(=O)OC6)CCC5(O)C4CCC3(O)C2)C(O)C(O)C1O (stereo not drawn) | 0 | 81* | 6 | 20 | 8
C[C@@H]1O[C@@H](O[C@@H]2C=C3CC[C@@H]4C(CC[C@]5(C)[C@@H](c6ccc(=O)oc6)CC[C@]45O)[C@@]3(C)CC2)[C@H](O)[C@H](O)[C@H]1O (stereo partly drawn) | -1 | 67* | 2 | 9 | -2
O=C1NC(=O)N(c2ccccc2F)C(=O)/C1=C/c1ccc(Sc2nc3ccccc3[nH]2)o1 | 6 | . | 38 | . | 171*
CC(=O)OC[C@]12CCC(C)=C[C@H]1O[C@@H]1[C@H](O)[C@@H](OC(C)=O)[C@@]2(C)[C@]12CO2 | -2 | 86* | -4 | 27 | 0
SMILES | ERAP1 HTS inh | PGC1a acetyl inh | Rtt109 HAT inh | Statin myotox sup | S100A4 inh HTS
CC=Cc1ccc2n(c1=O)C[C@@H]1[C@@H](CO)[C@H](C(=O)N(C)C)[C@H]2N1C (mixture of isomers) | 1 | . | . | 2 | 25
COc1ccc(Cn2c(N)c(C(=O)NCc3ccco3)c3nc4ccccc4nc32)cc1 | . | -9 | -4 | 74* | .
COc1ccc2c3c1OC1C(O)C=CC4C(C2)[N+](C)(C)CCC341 (stereo not drawn) | 58* | 5 | -3 | 6 | -8
CC(=O)OC1(c2ccc(C)cc2)CN2CCC1c1ccccc12 (stereo not drawn) | . | 0 | 0 | 11 | .
CC1OC(C[N+](C)(C)C)CC1O (stereo not drawn) | -1 | 5 | -8 | 6 | 2
CC(=O)OC(C)(C)/C=C/C(=O)[C@](C)(O)[C@H]1[C@H](O)C[C@@]2(C)[C@@H]3CC=C4[C@H](C[C@H](O)C(=O)C4(C)C)[C@]3(C)C(=O)C[C@]12C | . | 88* | 1 | -5 | .
O=C(Cc1ccccc1)N1CC2(C1)[C@H](c1ccccc1)[C@H](CO)N2Cc1cccc(Cl)c1 | -2 | -23 | . | . | 3
O=C(Cc1ccccn1)N1CC2(C1)[C@@H](c1ccccc1)[C@@H](CO)N2Cc1ccccn1 | -2 | -2 | . | . | 0
O=C(Cc1cccnc1)N1CCCCN2[C@H](CO)[C@@H](c3ccc(C#CC4CC4)cc3)[C@@H]2C1 | -1 | 7 | . | . | -1
CCOC(=O)[C@@]1(C#N)[C@@H]2C=CC(C(N)=O)=CN2[C@@H](C(N)=O)[C@@H]1c1cccc(Cl)c1 | . | 10 | -3 | -1 | .
O=C1CNC[C@@H]2[C@@H](c3ccc(Br)cc3)[C@H](CO)N12 | -6 | -2 | . | . | 3
O=C(O)[C@@H]1[C@@H](CO)[C@@H]2Cn3c(ccc(C4=CCCCC4)c3=O)[C@H]1N2C(=O)Cc1ccccn1 | 4 | . | . | -40 | -5
O=C(Cc1ccccc1)N1CC2(C1)[C@H](c1ccccc1)[C@H](CO)N2Cc1cccc(F)c1 | -1 | -17 | . | . | 3
CC(=O)OC(C)(C)/C=C/C(=O)C(C)(O)C1C(O)CC2(C)C3CC=C4C(CC(O)C(=O)C4(C)C)C3(C)C(=O)CC12C (stereo not drawn) | -2 | 70* | 4 | . | 3
CCOCCN1CCC(OC(C)=O)C(C)C1 (stereo not drawn) | . | 42* | 0 | -9 | .
CC1=CC2OC3CC4OC(=O)C=CC=CC(C(C)O)OCC(O)C(C)CC(=O)OCC2(CC1O)C4(C)C31CO1 (stereo not drawn) | -5 | 81* | 1 | . | -6
CCOC(=O)[C@]1(C#N)[C@@H]2C=CC(C(N)=O)=CN2[C@@H](C(N)=O)[C@@H]1c1ccc(F)cc1 | . | 88* | -3 | -8 | -6
O=C(O)[C@@H]1[C@@H](CO)[C@@H]2Cn3c(ccc(-c4ccncc4)c3=O)[C@H]1N2C(=O)C1CCCC1 | -6 | . | . | . | 7
O=C1NC(=O)N(c2cccc(Cl)c2)C(=O)/C1=C\c1ccc(Sc2nc3ccccc3[nH]2)o1 | 6 | . | 13 | . | -90
O=C(Cc1ccccc1)N1CC2(C1)[C@H](c1ccccc1)[C@@H](CO)N2Cc1cccc(Cl)c1 | -1 | -18 | . | . | -3

From PubChem
